Several values for one entry are separate records, joined by “and”; a condition that tells them apart may be missing. Identical values can stand only once.
Columns and labels:
CHO [1] = assay: Inhibitory concentration on de novo synthesis of sphingomyelin (SM) by metabolic labeling of lipids in CHO cells with radioactive serine; format: functional, cell-based; details: Cricetulus griseus
Outline: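 Compound tested at 0 to 1 μM in serum-free medium containing 0.01% (v/v) DMSO. Subconfluent CHO-K1 monolayers were preincubated at 4 °C for 15 min, then pulsed with L-[14C]serine (0.75 μCi) at 33 °C for 2 h. Labeled SM was separated by TLC, imaged, and normalized to cell protein. IC50 came from […] of a single assay series.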

CHO [2] = assay: Effect of compound on de novo synthesis of sphingomyelin (SM) by metabolic labeling of lipids in CHO cells with radioactive serine at 1 uM; format: functional, Cricetulus griseus
Outline: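 CHO-K1 subconfluent monolayers preincubated in serum-free medium with compound at 1 μM, 0.01% (v/v) DMSO, 4 °C for 15 min. L-[14C]serine (0.75 μCi) then added, 33 °C for 2 h. Lipids extracted, TLC-separated, labeled SM quantified by imaging analyzer and normalized to lysate protein. Reported as % of DMSO-only control; mean ± SD, n = 3.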

CCCCCCCCCCCCCCC(=O)N[C@@H](CO)C[C@@H](O)c1ccccc1
IC50 (CHO [1]): 90 nM

CCCCCCCCCCCC(=O)N[C@@H](CO)[C@H](O)[C@@H](O)c1ccccc1
Sphingomyelin synthesis, % of control (CHO [2]): 28%

CCCCCCCCCCCC(=O)N[C@@H](CO)[C@@H](O)[C@@H](O)c1ccccc1
Sphingomyelin synthesis, % of control (CHO [2]): 57%

CCCCCCCCCC(=O)N[C@@H](CO)C[C@@H](O)c1ccccc1
IC50 (CHO [1]): 300 nM

CCCCCCCCCCCCCCCC(=O)N[C@@H](CO)C[C@@H](O)c1ccccc1
IC50 (CHO [1]): > 1000 nM

CCCCCCCCCCCC(=O)N[C@@H](CO)C[C@@H](O)c1ccccc1
IC50 (CHO [1]): 70 nM | Sphingomyelin synthesis, % of control (CHO [2]): 8.2% and 4%

CCCCCCCCCCCC(=O)N[C@@H](COC)C[C@@H](O)c1ccccc1
Sphingomyelin synthesis, % of control (CHO [2]): 79%

CCCCCCCCCCCCCCCCCC(=O)N[C@@H](CO)C[C@@H](O)c1ccccc1
IC50 (CHO [1]): > 1000 nM

CCCCCCCCCCCCCCCCC(=O)N[C@@H](CO)C[C@@H](O)c1ccccc1
IC50 (CHO [1]): > 1000 nM

CCCCCCCCCCCC(=O)N[C@@H](CO)[C@@H](O)[C@H](O)c1ccccc1
Sphingomyelin synthesis, % of control (CHO [2]): 40%

CCCCCCCCCCCCCC(=O)N[C@@H](CO)C[C@@H](O)c1ccccc1
IC50 (CHO [1]): 70 nM

CCCCCCCCCCCCC(=O)N[C@@H](CO)C[C@@H](O)c1ccccc1
IC50 (CHO [1]): 50 nM

CCCCCCCCCCCC(=O)N[C@@H](CO)C[C@@H](OC)c1ccccc1
Sphingomyelin synthesis, % of control (CHO [2]): 119%

CCCCCCCCCCC(=O)N[C@@H](CO)C[C@@H](O)c1ccccc1
IC50 (CHO [1]): 110 nM

CCCCCCCCCCCC(=O)N[C@@H](CO)[C@H](O)[C@H](O)c1ccccc1
Sphingomyelin synthesis, % of control (CHO [2]): 17%

CCCCCCCCCCCC(=O)N[C@@H](COC)C[C@@H](OC)c1ccccc1
Sphingomyelin synthesis, % of control (CHO [2]): 130%
